We go through 101 compounds from PubChem BioAssay AID463111 (Johns Hopkins Ion Channel Center, 2010).

The whole screen tested about 310,000 compounds, of which about 2,800 (0.9%) were called active.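 The calls were made as follows: active = B-score of the integrated calcium signal more than 4 SD below the library mean, with starting fluorescence not abnormally high; inactive = the rest.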 The entries come from a sample that favours actives as a whole.

The test is described as follows: enhancers of RGS4 function in calcium signaling – cell-based, HEK293 M3R inducible RGS4, calcium flux, primary screen (AID 463111).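 As to B-score: negative B-score means reduced calcium response which marks RGS4 activation or potentiation.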 The note with it: HEK293 M3R/inducible RGS4, carbachol calcium flux Fluo4, at 10 µM; stronger effect = lower value. A digest of the protocol:
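Detection: kinetic calcium fluorescence imaging with Fluo4-AM dye, 2 µM / Material: HEK293 cells with stable M3R and inducible RGS4 / Schedule: recording 10 s baseline at 1 Hz, 100 s post-agonist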
In general terms: A change in cytosolic calcium serves as a functional read-out for many receptors and channels.
In the case of `Cc1cc(-c2nnc(SCC(=O)Nc3ccc(F)cc3)n2N)n[nH]1`, the B-score entry was “inactive”. The figure for `O=C(c1ccc(-n2cnnn2)cc1)N1CCN(C(c2ccccc2)c2ccccc2)CC1` is -7.43 (active); for `O=C(CN1CCC(NC(=O)C2CC2)CC1)Nc1ccccc1[N+](=O)[O-]` it is “inactive”. With `Cc1ccc(NC(=O)COc2coc(CN3CCc4ccccc4C3)cc2=O)cc1Cl`, the B-score result is “inactive”. The figure for `Cc1ccc(SCC(=O)c2cc(C)c(OC(=S)N(C)C)c(C)c2)cc1` is -8.33 (active); for `CS(=O)(=O)Nc1ccc(C2=NN(S(C)(=O)=O)C(c3cccs3)C2)cc1` (stereo unspecified) it is “inactive”; for `CCCCCN(C(=O)NC(=O)Nc1ccccc1OC)S(C)(=O)=O` it is “inactive”. The entry for `CCOC(=O)c1ccc(-n2c(CCC(=O)O)ccc2-c2ccccc2)cc1` is “inactive”; for `CN1C(=O)c2cccc3c(N)ccc(c23)C1=O` it is “inactive”. The figure for `CN1CCN(c2ccc(S(=O)(=O)Nc3ccccc3)cc2[N+](=O)[O-])CC1` is -8.35 (active); for `CN(Cc1ccccc1)c1nc2c(c(=O)[nH]c(=O)n2C)n1CCSc1nc2ccccc2[nH]1` it is “inactive”; for `CCC(=O)N1CCCc2ccccc21` it is “inactive”. Take `C=CCNC(=O)c1ccccc1SCc1c(C)noc1C`: the B-score entry was “inactive”. The entry for `CCCn1c(SCC(=O)c2ccc3c(c2)OCCO3)nnc1C(C)C` is “inactive”; for `CN(C)CCCN(C(=O)c1ccc(S(=O)(=O)N2CCCCCC2)cc1)c1nc2cc3c(cc2s1)OCCO3` it is -7.42 (active); for `COc1cccc(C2c3[nH]c4ccccc4c3CCN2Cc2cccc(C)n2)c1` (stereo unspecified) it is “inactive”.

Consider `COc1ccc(-c2cc(C(=O)Nc3ccccc3O)c3ccccc3n2)cc1`, for which the B-score result was “inactive”.

As to `COC(=O)c1sc(-c2ccc(C(C)(C)C)cc2)cc1NC(=O)/C=C/C(=O)O`, the B-score is -8.52 (active). For the compound `O=C(COC(=O)/C=C/c1ccc(S(=O)(=O)N2CCCCCC2)cc1)NCc1ccccc1Cl`, the B-score result is “inactive”. Take `Cc1ccc(-c2cc(C(=O)Nc3nn[nH]n3)c3ccccc3n2)c(C)c1`: the B-score entry was “inactive”.

For the compound `CC(C)N(Cc1ccccc1)C(=O)COC(=O)c1ccccc1SCC(=O)N1CCCC1`, the B-score was -8.67 (active).

On to `CCn1ccnc1CN1CCCC(C(=O)c2ccc3c4c(cccc24)CC3)C1` (stereo unspecified), for which the B-score result was “inactive”. The figure for `CCOC(=O)c1c(NC(=O)C(C)Sc2c[nH]c3ccccc23)sc2c1CCC2` (stereo unspecified) is -7.36 (active); for `CC(C)NC(=O)C(=O)NCCCOC(C)C` it is “inactive”. In the case of `Cc1oc(C(N)=O)cc1COc1ccc(C(N)=O)cc1` it was “inactive”; in that of `CCOc1ccc(NC(=O)COc2ccc(S(=O)(=O)N3CCCC3)cc2)cc1`, “inactive”. In the case of `COc1ccc(CC2(CO)CCN(Cc3cnn(C)c3)CC2)cc1` it was “inactive”; in that of `Cc1ccc(C)c(N2CCN(C(=O)CCCn3c(=O)c4cccn4c4cccnc43)CC2)c1`, -7.65 (active); in that of `Cc1cccc(CC(=O)N2CCN=C2SCc2ccc([N+](=O)[O-])cc2)c1`, “inactive”.

With `Cc1ccc(SCC(=O)Nc2ccc3c(c2)OCCO3)cc1`, the B-score result was “inactive”. Turning to `O=C(Cc1ccccc1)NNC1CC(=O)N(c2ccc(Br)cc2)C1=O` (stereo unspecified), the B-score result was “inactive”. In the case of `O=C(COC(=O)c1cnccn1)Nc1ccc(Cl)cc1C(F)(F)F` it was “inactive”.

As for `Cc1ccc(CN(C)Cc2cc(=O)oc3cc(C)c(Cl)cc23)cc1`, the B-score result is “inactive”. `CCCN1C2=C(C(=O)CCC2)C(c2ccc(O)c(Br)c2)C2=C1CCCC2=O`: the B-score result is “inactive”. As to `Cc1nn(CC(=O)Nc2ccc(C#N)cc2)c(C)c1[N+](=O)[O-]`, the B-score entry was “inactive”. `Cc1ccc(C(=O)CSc2ccccc2C(=O)O)cc1`: the B-score entry is “inactive”. In the case of `CCOC(=O)CCCNC(=O)COC(=O)c1cc(Br)c(Br)s1` it was “inactive”. The figure for `Clc1ccc(COn2c(-c3ccc(Cl)cc3Cl)nc3ncccc32)cc1` is -8.26 (active); for `O=C(NC(=O)c1cc(OCC(F)(F)F)ccc1OCC(F)(F)F)Nc1ccccc1` it is “inactive”; for `CCCc1ccc(OCc2ccc(C(=O)N/N=C/c3cccc([N+](=O)[O-])c3)o2)c(OC)c1` it is “inactive”. On to `CN(C)CCCNC(=O)c1cc(C(=O)Cc2ccc(Cl)cc2)c[nH]1`, for which the B-score entry was “inactive”.

With `COc1ccc(Cl)cc1NS(=O)(=O)c1cccc(C(=O)NCC2CCCO2)c1` (stereo unspecified), the B-score result is “inactive”. With `CSc1nc(-c2ccco2)nn1C(=O)c1ccccc1Cl`, the B-score result is “inactive”. In the case of `CC(=O)c1ccc(S(=O)(=O)Nc2ccc(C(=O)NCC(c3ccccc3)N(C)C)cc2)cc1` (stereo unspecified) it was “inactive”; in that of `COc1ccc(C(=O)N(C)CC(O)c2ccccc2)cc1OC1CCN(C(C)=O)CC1` (stereo unspecified), “inactive”. With `COc1ccc(NC(=O)CN(C)C(=O)c2cc(-c3ccc(C)o3)nc3ccccc23)cc1`, the B-score result is “inactive”.

In the case of `Cc1ccc(CNC(=O)Cn2cnc(S(=O)(=O)N3CCCCC3)c2)o1`, the B-score result was “inactive”. The figure for `Cc1cc(C=O)c(C)n1-c1ccc(NC2CCCCC2)c([N+](=O)[O-])c1` is -7.21 (active); for `O=C(CSc1ncccn1)N1CCCC1` it is “inactive”. The entry for `CCC1CCc2c(sc(NC(C)=O)c2C#N)C1` (stereo unspecified) is “inactive”; for `CC1(C)C=C2[C@H]3CC[C@@H]4[C@@]5(C)CCC(=O)C(C)(C)[C@@H]5CC[C@@]4(C)[C@]3(C)CC[C@@]2(C(=O)O)CC1` it is -9.3 (active); for `Cc1nc(N2CCN(c3ccccn3)CC2)c2c(C)c(C(=O)Nc3ccc(F)c(Cl)c3)sc2n1` it is “inactive”.

With `N/C(=N\OC(=O)COc1ccc([N+](=O)[O-])cc1)c1ccc(Br)cc1`, the B-score result is “inactive”. For the compound `CCCCOc1ccc(N(CC(=O)NCC2CCCO2)C(=O)CCC(=O)Nc2cc(C)ccn2)cc1` (stereo unspecified), the B-score result is “inactive”. In the case of `O=C(CN1CCCCCC1)Nc1ccc(Br)cc1[N+](=O)[O-]` it was “inactive”; in that of `Cc1ccc(C(=O)NCCN2CCOCC2)cc1C`, “inactive”. In the case of `O=C(c1cccs1)C1C(c2ccc(Br)cc2)NC(=S)NC1(O)C(F)(F)F` (stereo unspecified) it was -11.1 (active); in that of `O=C(O)c1cccc2c1C(=O)N(C1CCCC1)C2`, “inactive”. In the case of `Cc1onc(C(=O)NN)c1C(=O)N1CCN(C(c2ccccc2)c2ccccc2)CC1` it was “inactive”; in that of `CCOc1ccc(CNC(=O)C2CCC(=O)N2C2CCCC2)cc1OC` (stereo unspecified), “inactive”; in that of `COc1cccc(/C=N/Nc2cc(C)nc(-c3ccccc3O)n2)c1O`, -11.4 (active).

With `O=C(Nc1ccc([N+](=O)[O-])cc1)C1CC12CCC2` (stereo unspecified), the B-score entry is “inactive”.

With `CCOC(=O)C1C(c2ccc(Cl)cc2)NC(=S)NC1(O)C(F)(F)F` (stereo unspecified), the B-score result was “inactive”. The entry for `O=C(/C=C/c1ccc([N+](=O)[O-])o1)NNC(=O)c1ccc(F)cc1` is “inactive”. In the case of `CC(=O)c1cccc(CN2CCC(CO)(Cc3ccccc3)CC2)c1` it was “inactive”; in that of `CN(C)S(=O)(=O)N1CCC(Oc2cccc(C(=O)NCCCC3CCCC3)c2)CC1`, -7.71 (active). The entry for `CCCCN1C(=O)/C(=C/C=C2/C=Cc3ccccc3N2CC)SC1=S` is “inactive”.

`CN(C)CCOCCOc1ccc(Cl)c2ccccc12`: the B-score result was “inactive”. The entry for `CC(C)CNC(=S)NNC(=O)c1ccccc1OC(F)F` is “inactive”.

As for `O=C(c1ccccc1F)N1CCN(S(=O)(=O)c2ccc(Br)cc2)CC1`, the B-score entry is “inactive”.

With `CN(Cc1ccccc1F)C(=O)C(Cc1ccccc1)NC(=O)c1ccccc1` (stereo unspecified), the B-score was -7.13 (active).

On to `CCOc1ccccc1NC(=O)C1CCCN(S(=O)(=O)c2ccccc2)C1` (stereo unspecified), for which the B-score entry is “inactive”. As to `CCCOc1ccc(C2c3c(oc4cc(C)c(C)cc4c3=O)C(=O)N2CCCN2CCOCC2)cc1` (stereo unspecified), the B-score entry was “inactive”. In the case of `Cc1cc(C)cc(C(=O)N2CCN=C2SCc2ccc([N+](=O)[O-])cc2)c1` it was -8.97 (active); in that of `Cn1nnnc1SCC(=O)N1CCN(C(c2ccccc2)c2ccccc2)CC1`, “inactive”.

`CC[n+]1c(C)n(-c2ccccc2)c2ccc(NC(C)=O)cc21`: the B-score entry is “inactive”. The entry for `Cc1cccc(C(=O)Nc2ccc(CC(=O)O)cc2)c1` is “inactive”; for `O=C(CN1CCCCCC1)N1c2ccccc2Sc2ccc(C(F)(F)F)cc21` it is -7.9 (active); for `COc1ccc(C2=NN(C(=O)CSc3nc(=O)n4ccc(C)cc4n3)C(c3ccc(C)cc3)C2)cc1` (stereo unspecified) it is “inactive”. Regarding `CC(=O)C1C(c2cccc(Oc3ccccc3)c2)NC(=O)NC1(O)C(F)(F)F` (stereo unspecified), the B-score result is “inactive”.

Regarding `CCCCCCCCCCCCN1C(=O)CSC1c1cccnc1` (stereo unspecified), the B-score was -10 (active). In the case of `C=CCN(C(=O)Cn1ncc2c1-c1cc(C)ccc1OC2)c1ccccc1` it was “inactive”; in that of `COc1cc(CN2CCCC(C(=O)c3ccc(SC)cc3)C2)cc(Cl)c1O` (stereo unspecified), “inactive”.

As to `CCn1ncc(CNC(=O)C2(C)CC2(Br)Br)c1C` (stereo unspecified), the B-score result is “inactive”. For the compound `CCc1ccc(C(=O)OCC(=O)NCC(F)(F)F)cc1`, the B-score result was “inactive”.

Turning to `COc1cc(NC(=S)NCCSc2ccc(C)cc2)cc(OC)c1`, the B-score entry was “inactive”. The figure for `Cc1ccc(N2C(=O)CC(Nc3cccc4ccccc34)C2=O)cc1` (stereo unspecified) is -8.55 (active). For the compound `CC1=C(C)CC2C(=O)N(c3cccc4ccccc34)C(=O)C2C1` (stereo unspecified), the B-score result was “inactive”. In the case of `Cc1ccc(OCCCn2c(=O)oc3ccccc32)cc1`, the B-score entry was “inactive”. In the case of `CCOC(=O)c1csc(NC(=O)c2ccc(S(=O)(=O)N3CCCC3)cc2)n1` it was “inactive”. Take `CCC1CCCCN1CCCNC(=O)C1CCC(Cn2c(=O)[nH]c3ccccc3c2=O)CC1` (stereo unspecified): the B-score result is “inactive”. As for `COC(=O)c1cc2occc2n1Cc1nc(-c2ccccc2C)oc1C`, the B-score was -7.3 (active). The entry for `O=C(NCC1CCCO1)c1cc(-c2ccccc2)nc2ccccc12` (stereo unspecified) is “inactive”. The entry for `CCC(CC)COC(=O)C1=C(C)NC(=O)NC1c1ccc([N+](=O)[O-])cc1` (stereo unspecified) is “inactive”; for `COCCCNC(=O)CNC(=O)c1nn(-c2ccc(OC)cc2)c(=O)c2ccccc12` it is “inactive”. The entry for `CC(C)(C)c1ccc(/C=C/C(=O)Nc2ncccn2)cc1` is “inactive”; for `O=C1c2ccccc2C(=O)c2c1cccc2N1CCN(C/C=C/c2ccccc2)CC1` it is “inactive”. In the case of `CCOC(=O)c1c(NC(=S)Nc2ccccc2)sc2c1CCN(C)C2`, the B-score entry was “inactive”. With `Cc1ccc(-c2nn(-c3ccccc3)cc2/C=C2\SC(=S)N(CCCCCC(=O)O)C2=O)o1`, the B-score is -7.93 (active). In the case of `CCOc1ccccc1NC(=O)Cn1ncc2ccc([N+](=O)[O-])cc21` it was “inactive”; in that of `O=C(NCCCN1CCOCC1)c1ccc2c(c1)N(Cc1cccc(F)c1)C(=O)c1ccccc1S2`, “inactive”.
